The nature of data set [1]: Solubility of the compound in MES buffer. Format: physicochemical. The method in brief: (§1)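 Solubility was assessed while setting up thermal denaturation experiments with salmon sperm DNA (68% A–T base-pair content). Each buffer (phosphate, MES, Tris) was tried alone and also mixed with DMSO or ethanol.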
A short description of data set [2]: Solubility of the compound in Tris buffer. Format: physicochemical. The method in brief:
as §1

Data set [3] can be described thus: Solubility of the compound in phosphate buffer. Format: physicochemical. The method in brief:
as §1

Data set [4] has as its target T1, Methylated-DNA--protein-cysteine methyltransferase (Homo sapiens, UniProt P16455).
T1 sequence (P16455 whole entry): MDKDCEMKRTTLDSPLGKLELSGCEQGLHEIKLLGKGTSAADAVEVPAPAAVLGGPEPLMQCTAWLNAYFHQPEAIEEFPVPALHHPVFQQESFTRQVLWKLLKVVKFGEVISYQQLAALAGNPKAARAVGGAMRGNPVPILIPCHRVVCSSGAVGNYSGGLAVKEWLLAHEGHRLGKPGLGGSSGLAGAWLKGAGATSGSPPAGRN
Briefly: Inactivation of human O-6-methylguanine-DNA methyltransferase assessed as [3H]methylated protein formation by liquid scintillation counting in presence of [3H]methylated calf thymus DNA.

By IC50 is commonly meant the concentration that gives 50% inhibition.

Consider `Nc1ccc(C(=O)c2ccc(Nc3nc(N)nc(OCc4ccccc4)c3[N+](=O)[O-])cc2)cc1`, for which the solubility entry in data set [1], in data set [2] and in data set [3] was “Insoluble” each time. The IC50 in data set [4] is above 600 µM.

Consider `Nc1ccc(C(=O)c2ccc(Nc3nc(N)nc(OCc4cc(Br)cs4)c3[N+](=O)[O-])cc2)cc1`, for which the solubility result in data set [1], in data set [2] and in data set [3] was “Insoluble” each time.

Turning to `Nc1ccc(Cc2ccc(Nc3nc(N)nc(OCc4ccccc4)c3[N+](=O)[O-])cc2)cc1`, the solubility entry in data set [1], in data set [2] and in data set [3] was “Insoluble” in each case.

As to `Nc1ccc(Cc2ccc(Nc3nc(N)nc(OCc4cc(Br)cs4)c3[N+](=O)[O-])cc2)cc1`, the solubility result in data set [1], in data set [2] and in data set [3] was “Insoluble” each time.

Consider `Nc1ccc(Oc2ccc(Nc3nc(N)nc(OCc4ccccc4)c3[N+](=O)[O-])cc2)cc1`, for which the solubility result in data set [1], in data set [2] and in data set [3] was “Insoluble” in each case. The IC50 in data set [4] is above 600 µM.

As to `Nc1ccc(Oc2ccc(Nc3nc(N)nc(OCc4cc(Br)cs4)c3[N+](=O)[O-])cc2)cc1`, the solubility entry in data set [1], in data set [2] and in data set [3] was “Insoluble” throughout.

On to `Nc1nc(OCc2cc(Br)cs2)c2[nH]cnc2n1` [LOMEGUATRIB], for which, in data set [4], the IC50 amounted to 0.003 µM.

With `Nc1ccc(Nc2ccc(Nc3nc(N)nc(OCc4cc(Br)cs4)c3[N+](=O)[O-])cc2)cc1`, the solubility result in data set [1], in data set [2] and in data set [3] was “Insoluble” each time.

Consider `Nc1ccc(Nc2ccc(Nc3nc(N)nc(OCc4ccccc4)c3[N+](=O)[O-])cc2)cc1`, for which the solubility entry in data set [1], in data set [2] and in data set [3] was “Insoluble” in each case.

The values above are taken from ChEMBL document CHEMBL1681736, “Towards more specific O6-methylguanine-DNA methyltransferase (MGMT) inactivators” (Bioorg Med Chem, 2011).
